Results on nine compounds are retold here after ChEMBL document CHEMBL4041484, “Semisynthesis and Structure-Activity Studies of Uncarinic Acid C Isolated from Uncaria rhynchophylla as a Specific Inhibitor of the Nucleation Phase in Amyloid β42 Aggregation” (J Nat Prod, 2016).

Data set [1] addresses Amyloid-beta precursor protein (Homo sapiens) (UniProt P05067). The experiment in a line: Inhibition of HFIP pretreated Abeta42 (unknown origin) aggregation at elongation phase at 50 uM by Thioflavin-T fluorescence assay. The method, boiled down: (§1)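 Aβ42 was held at 250 μM in HFIP for 30 min at room temperature, sonicated 5 min, dried under reduced pressure, then redissolved in 0.1% NH4OH. It was incubated at 25 μM with compound at 50 μM in PBS, pH 7.4, at 37 °C, sampled periodically over time. Th-T (5.0 μM, Gly-NaOH pH 8.5) fluorescence was read at ex 430/em 485 nm. Means ± SD, n = 8.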

Data set [2] has the same target. As to the kind of experiment: Inhibition of HFIP pretreated Abeta42 (unknown origin) aggregation at nucleation phase at 50 uM by Thioflavin-T fluorescence assay. The method, boiled down: as §1
For data set [3] the target is unchanged. The experiment in a line: Inhibition of Abeta42 (unknown origin) aggregation at early stage incubated for 8 hrs by Thioflavin-T fluorescence assay. Put shortly:
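Synthetic Aβ42 (250 μM stock in 0.1% NH4OH), final 25 μM, with compound at 50 μM final (5 mM ethanol stock) in PBS (50 mM sodium phosphate, 100 mM NaCl, pH 7.4), 37 °C for 8 h. An aliquot was mixed with 5.0 μM Th-T in 5.0 mM Gly-NaOH, pH 8.5, and read at ex 430/em 485 nm. Eight points were measured per time.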

The target is the same in data set [4]. The experiment in a line: Inhibition of HFIP pretreated Abeta42 (unknown origin) aggregation at nucleation phase assessed as time required for nucleation of Abeta42 at 50 uM by Thioflavin-T fluorescence assay. The method, boiled down: as §1
Data set [5] in a line: Solubility of the compound in phosphate-buffered saline at pH 7.4 at 50 uM. The following applies: buffer, pH 7.4, 50 µM. It counts as physicochemical.
Data set [6] has as its target Amyloid-beta precursor protein (Homo sapiens) (UniProt P05067). As to the kind of experiment: Inhibition of HFIP pretreated Abeta42 (unknown origin) aggregation at nucleation phase assessed as time delay for Abeta42 aggregation velocity at 50 uM by sedimentation assay. The method, boiled down: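 HFIP-pretreated Aβ42 (25 μM) and compound (50 μM) were incubated in PBS, pH 7.4, at 37 °C over a time course. Samples were centrifuged at 15 000 rpm, 4 °C, 10 min. Supernatant Aβ42 was quantified by reversed-phase HPLC (ODS, 10–50% CH3CN in 0.1% NH4OH over 30 min, 1.0 mL/min, UV detection). Means ± SE, n = 2.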

Each structure is given as a SMILES string. The source made the active and inactive calls. The calls are words filed in the database; no cut-off is given here.

Amyloid-beta precursor protein (Homo sapiens), sequence (P05067 whole entry): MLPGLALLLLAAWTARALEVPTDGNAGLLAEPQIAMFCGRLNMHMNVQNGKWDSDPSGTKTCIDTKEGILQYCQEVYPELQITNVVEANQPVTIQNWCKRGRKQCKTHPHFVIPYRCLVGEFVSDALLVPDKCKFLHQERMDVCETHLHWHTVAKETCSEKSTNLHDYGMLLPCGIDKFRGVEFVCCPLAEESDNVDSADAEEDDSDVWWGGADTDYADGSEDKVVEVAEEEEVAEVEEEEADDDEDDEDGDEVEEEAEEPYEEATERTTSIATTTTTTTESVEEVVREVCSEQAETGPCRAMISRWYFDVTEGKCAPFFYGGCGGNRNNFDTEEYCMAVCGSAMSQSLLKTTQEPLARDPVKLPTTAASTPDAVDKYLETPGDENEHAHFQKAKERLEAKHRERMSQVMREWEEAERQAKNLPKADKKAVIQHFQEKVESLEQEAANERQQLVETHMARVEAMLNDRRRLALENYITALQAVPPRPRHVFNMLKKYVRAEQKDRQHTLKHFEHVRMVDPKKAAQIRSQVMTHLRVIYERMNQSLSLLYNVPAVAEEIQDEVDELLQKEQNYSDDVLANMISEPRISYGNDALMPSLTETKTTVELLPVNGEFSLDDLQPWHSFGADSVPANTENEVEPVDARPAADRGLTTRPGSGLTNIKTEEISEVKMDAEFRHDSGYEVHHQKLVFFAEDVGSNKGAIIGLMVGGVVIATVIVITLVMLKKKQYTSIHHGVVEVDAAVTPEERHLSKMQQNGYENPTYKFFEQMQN

Consider `C[C@H]1[C@H](C)CC[C@]2(C(=O)O)CC[C@]3(C)C(=CC[C@@H]4[C@@]5(C)CC[C@H](O)C(C)(C)[C@@H]5CC[C@]43C)[C@H]12`, for which the inhibition result in data set [1] and in data set [2] was “inactive” in each case.

With `COc1cc(/C=C/C(=O)OC[C@@]23CC[C@@]4(C(=O)O)CC[C@@H](C)[C@H](C)[C@H]4C2=CC[C@@H]2[C@@]4(C)CC[C@H](O)C(C)(C)[C@@H]4CC[C@]23C)ccc1O`, in data set [3], the inhibition entry was “Active”. Further, the TIME in data set [4] was determined as 12 h; in data set [6], 8 h. Besides, the solubility result in data set [5] is on record as “Soluble”.

Consider `COc1cc(/C=C/C(=O)OC[C@@]23CC[C@@]4(CO)CC[C@@H](C)[C@H](C)[C@H]4C2=CC[C@@H]2[C@@]4(C)CC[C@H](O)C(C)(C)[C@@H]4CC[C@]23C)ccc1O`, for which the inhibition entry in data set [1] and in data set [2] was “inactive” in each case.

Turning to `C[C@H]1[C@H](C)CC[C@]2(C(=O)O)CC[C@]3(CO)C(=CC[C@@H]4[C@@]5(C)CC[C@H](O)C(C)(C)[C@@H]5CC[C@]43C)[C@H]12`, the inhibition result in data set [1] and in data set [2] was “inactive” in each case.

With `COC(=O)[C@]12CC[C@@H](C)[C@H](C)[C@H]1C1=CC[C@@H]3[C@@]4(C)CC[C@H](O)C(C)(C)[C@@H]4CC[C@@]3(C)[C@]1(COC(=O)/C=C/c1ccc(O)c(OC)c1)CC2`, the inhibition result in data set [1] and in data set [2] was “inactive” in each case.

Turning to `COc1cc(/C=C\C(=O)OC[C@@]23CC[C@@]4(C(=O)O)CC[C@@H](C)[C@H](C)[C@H]4C2=CC[C@@H]2[C@@]4(C)CC[C@H](O)C(C)(C)[C@@H]4CC[C@]23C)ccc1O`, the inhibition entry in data set [3] was “Active”. In addition, the TIME in data set [4] amounted to 10 h. The solubility entry in data set [5] is listed as “Soluble”.

As to `COc1cc(/C=C\C(=O)OC[C@@]23CC[C@@]4(C(=O)O)CCC(C)(C)C[C@H]4C2=CC[C@@H]2[C@@]4(C)CC[C@H](O)C(C)(C)[C@@H]4CC[C@]23C)ccc1O`, the inhibition entry in data set [3] was “Active”. In data set [4], the TIME came out at 10 h. For the same compound, the solubility entry in data set [5] is reported as “Soluble”.

As for `CC(=O)OC[C@@]12CC[C@@]3(C(=O)O)CC[C@@H](C)[C@H](C)[C@H]3C1=CC[C@@H]1[C@@]3(C)CC[C@H](O)C(C)(C)[C@@H]3CC[C@]12C`, the inhibition entry in data set [1] and in data set [2] was “inactive” in each case.

On to `COc1cc(/C=C/C(=O)OC[C@@]23CC[C@@]4(C(=O)O)CCC(C)(C)C[C@H]4C2=CC[C@@H]2[C@@]4(C)CC[C@H](O)C(C)(C)[C@@H]4CC[C@]23C)ccc1O`, for which the inhibition result in data set [3] was “Active”. In data set [4], the TIME is 10 h. Also, the solubility entry in data set [5] is given as “Soluble”.
